{"source": "ChEMBL document CHEMBL4689842", "about": "“EUbOPEN Chemogenomics Library wave 1” (2021)", "tested_on": "HEK-293T", "experiment": "Multiplex assay against HEK293T;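 for Population Tubulin-Different-Phenotype (%): share of the cells with healthy nuclei that show this phenotype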", "type": "toxicity, cell-based", "settings": "human", "summary_of_the_method": "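Tubulin, mitochondrial-mass and membrane-permeability phenotypes are per cents of healthy-nucleus cells. Cells were gated by CellPathfinder machine learning into Hoechst high-intensity objects or normal cells, normal cells into healthy, pyknosed or fragmented nuclei, and pyknosed cells into mitotic or apoptotic. Before that, live cells stained at seeding with Hoechst33342, BioTracker Green Microtubule Cytoskeleton Dye, MitoTracker Red and Annexin V Alexa Fluor 680 were imaged on a CQ1 microscope at 37°C and 5% CO2 after compound addition.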", "key": {"[1]": {"settings": "12 h, 1 µM, compound concentration 1 uM, replicate 1"}, "[2]": {"settings": "12 h, 1 µM, compound concentration 1 uM, replicate 2"}, "[3]": {"settings": "12 h, 10 µM, compound concentration 10 uM, replicate 1"}, "[4]": {"settings": "12 h, 10 µM, compound concentration 10 uM, replicate 2"}, "[5]": {"settings": "24 h, 1 µM, compound concentration 1 uM, replicate 1"}, "[6]": {"settings": "24 h, 1 µM, compound concentration 1 uM, replicate 2"}, "[7]": {"settings": "24 h, 10 µM, compound concentration 10 uM, replicate 1"}, "[8]": {"settings": "24 h, 10 µM, compound concentration 10 uM, replicate 2"}}}
{"smiles": "COc1ccc(-c2ccc3c(N4CCOCC4)nc(N4C[C@@H](C)O[C@@H](C)C4)nc3n2)cc1CO", "note": "[Ku-0063794]", "values": [{"measurement": "Population Apoptotic (%)", "setting": "[1]", "value": 17, "unit": "%"}, {"measurement": "Population Fragmented Nuclei (%)", "setting": "[1]", "value": 21, "unit": "%"}, {"measurement": "Population Healthy Nuclei (%)", "setting": "[1]", "value": 63, "unit": "%"}, {"measurement": "Population Hoechst High Intensity Objects (%)", "setting": "[1]", "value": 20, "unit": "%"}, {"measurement": "Population Membrane Permeable-Phenotype (%)", "setting": "[1]", "value": 6, "unit": "%"}, {"measurement": "Population Mitochondria Different-Phenotype (%)", "setting": "[1]", "value": 3, "unit": "%"}, {"measurement": "Population Mitotic Cells (%)", "setting": "[1]", "value": 82, "unit": "%"}, {"measurement": "Population Normal (%)", "setting": "[1]", "value": 79, "unit": "%"}, {"measurement": "Population Pyknosed Nuclei (%)", "setting": "[1]", "value": 14, "unit": "%"}, {"measurement": "Population Tubulin-Different-Phenotype (%)", "setting": "[1]", "value": 3, "unit": "%"}, {"measurement": "Total Cell Count", "setting": "[1]", "value": 492}, {"measurement": "Population Apoptotic (%)", "setting": "[2]", "value": 8, "unit": "%"}, {"measurement": "Population Fragmented Nuclei (%)", "setting": "[2]", "value": 12, "unit": "%"}, {"measurement": "Population Healthy Nuclei (%)", "setting": "[2]", "value": 82, "unit": "%"}, {"measurement": "Population Hoechst High Intensity Objects (%)", "setting": "[2]", "value": 2, "unit": "%"}, {"measurement": "Population Membrane Permeable-Phenotype (%)", "setting": "[2]", "value": 1, "unit": "%"}, {"measurement": "Population Mitochondria Different-Phenotype (%)", "setting": "[2]", "value": 4, "unit": "%"}, {"measurement": "Population Mitotic Cells (%)", "setting": "[2]", "value": 91, "unit": "%"}, {"measurement": "Population Normal (%)", "setting": "[2]", "value": 97, "unit": "%"}, {"measurement": "Population Pyknosed Nuclei (%)", "setting": "[2]", "value": 4, "unit": "%"}, {"measurement": "Population Tubulin-Different-Phenotype (%)", "setting": "[2]", "value": 5, "unit": "%"}, {"measurement": "Total Cell Count", "setting": "[2]", "value": 1701}, {"measurement": "Population Apoptotic (%)", "setting": "[3]", "value": 41, "unit": "%"}, {"measurement": "Population Fragmented Nuclei (%)", "setting": "[3]", "value": 31, "unit": "%"}, {"measurement": "Population Healthy Nuclei (%)", "setting": "[3]", "value": 63, "unit": "%"}, {"measurement": "Population Hoechst High Intensity Objects (%)", "setting": "[3]", "value": 52, "unit": "%"}, {"measurement": "Population Membrane Permeable-Phenotype (%)", "setting": "[3]", "value": 11, "unit": "%"}, {"measurement": "Population Mitochondria Different-Phenotype (%)", "setting": "[3]", "value": 10, "unit": "%"}, {"measurement": "Population Mitotic Cells (%)", "setting": "[3]", "value": 58, "unit": "%"}, {"measurement": "Population Normal (%)", "setting": "[3]", "value": 47, "unit": "%"}, {"measurement": "Population Pyknosed Nuclei (%)", "setting": "[3]", "value": 4, "unit": "%"}, {"measurement": "Population Tubulin-Different-Phenotype (%)", "setting": "[3]", "value": 12, "unit": "%"}, {"measurement": "Total Cell Count", "setting": "[3]", "value": 726}, {"measurement": "Population Apoptotic (%)", "setting": "[4]", "value": 40, "unit": "%"}, {"measurement": "Population Fragmented Nuclei (%)", "setting": "[4]", "value": 11, "unit": "%"}, {"measurement": "Population Healthy Nuclei (%)", "setting": "[4]", "value": 87, "unit": "%"}, {"measurement": "Population Hoechst High Intensity Objects (%)", "setting": "[4]", "value": 27, "unit": "%"}, {"measurement": "Population Membrane Permeable-Phenotype (%)", "setting": "[4]", "value": 4, "unit": "%"}, {"measurement": "Population Mitochondria Different-Phenotype (%)", "setting": "[4]", "value": 15, "unit": "%"}, {"measurement": "Population Mitotic Cells (%)", "setting": "[4]", "value": 60, "unit": "%"}, {"measurement": "Population Normal (%)", "setting": "[4]", "value": 72, "unit": "%"}, {"measurement": "Population Pyknosed Nuclei (%)", "setting": "[4]", "value": 1, "unit": "%"}, {"measurement": "Population Tubulin-Different-Phenotype (%)", "setting": "[4]", "value": 17, "unit": "%"}, {"measurement": "Total Cell Count", "setting": "[4]", "value": 1160}, {"measurement": "Population Apoptotic (%)", "setting": "[5]", "value": 19, "unit": "%"}, {"measurement": "Population Fragmented Nuclei (%)", "setting": "[5]", "value": 19, "unit": "%"}, {"measurement": "Population Healthy Nuclei (%)", "setting": "[5]", "value": 71, "unit": "%"}, {"measurement": "Population Hoechst High Intensity Objects (%)", "setting": "[5]", "value": 11, "unit": "%"}, {"measurement": "Population Membrane Permeable-Phenotype (%)", "setting": "[5]", "value": 8, "unit": "%"}, {"measurement": "Population Mitochondria Different-Phenotype (%)", "setting": "[5]", "value": 2, "unit": "%"}, {"measurement": "Population Mitotic Cells (%)", "setting": "[5]", "value": 80, "unit": "%"}, {"measurement": "Population Normal (%)", "setting": "[5]", "value": 88, "unit": "%"}, {"measurement": "Population Pyknosed Nuclei (%)", "setting": "[5]", "value": 8, "unit": "%"}, {"measurement": "Population Tubulin-Different-Phenotype (%)", "setting": "[5]", "value": 7, "unit": "%"}, {"measurement": "Total Cell Count", "setting": "[5]", "value": 554}, {"measurement": "Population Apoptotic (%)", "setting": "[6]", "value": 12, "unit": "%"}, {"measurement": "Population Fragmented Nuclei (%)", "setting": "[6]", "value": 33, "unit": "%"}, {"measurement": "Population Healthy Nuclei (%)", "setting": "[6]", "value": 64, "unit": "%"}, {"measurement": "Population Hoechst High Intensity Objects (%)", "setting": "[6]", "value": 4, "unit": "%"}, {"measurement": "Population Membrane Permeable-Phenotype (%)", "setting": "[6]", "value": 5, "unit": "%"}, {"measurement": "Population Mitochondria Different-Phenotype (%)", "setting": "[6]", "value": 0, "unit": "%"}, {"measurement": "Population Mitotic Cells (%)", "setting": "[6]", "value": 87, "unit": "%"}, {"measurement": "Population Normal (%)", "setting": "[6]", "value": 95, "unit": "%"}, {"measurement": "Population Pyknosed Nuclei (%)", "setting": "[6]", "value": 1, "unit": "%"}, {"measurement": "Population Tubulin-Different-Phenotype (%)", "setting": "[6]", "value": 6, "unit": "%"}, {"measurement": "Total Cell Count", "setting": "[6]", "value": 2828}, {"measurement": "Population Apoptotic (%)", "setting": "[7]", "value": 27, "unit": "%"}, {"measurement": "Population Fragmented Nuclei (%)", "setting": "[7]", "value": 31, "unit": "%"}, {"measurement": "Population Healthy Nuclei (%)", "setting": "[7]", "value": 65, "unit": "%"}, {"measurement": "Population Hoechst High Intensity Objects (%)", "setting": "[7]", "value": 52, "unit": "%"}, {"measurement": "Population Membrane Permeable-Phenotype (%)", "setting": "[7]", "value": 11, "unit": "%"}, {"measurement": "Population Mitochondria Different-Phenotype (%)", "setting": "[7]", "value": 9, "unit": "%"}, {"measurement": "Population Mitotic Cells (%)", "setting": "[7]", "value": 72, "unit": "%"}, {"measurement": "Population Normal (%)", "setting": "[7]", "value": 47, "unit": "%"}, {"measurement": "Population Pyknosed Nuclei (%)", "setting": "[7]", "value": 3, "unit": "%"}, {"measurement": "Population Tubulin-Different-Phenotype (%)", "setting": "[7]", "value": 17, "unit": "%"}, {"measurement": "Total Cell Count", "setting": "[7]", "value": 759}, {"measurement": "Population Apoptotic (%)", "setting": "[8]", "value": 12, "unit": "%"}, {"measurement": "Population Fragmented Nuclei (%)", "setting": "[8]", "value": 26, "unit": "%"}, {"measurement": "Population Healthy Nuclei (%)", "setting": "[8]", "value": 71, "unit": "%"}, {"measurement": "Population Hoechst High Intensity Objects (%)", "setting": "[8]", "value": 24, "unit": "%"}, {"measurement": "Population Membrane Permeable-Phenotype (%)", "setting": "[8]", "value": 9, "unit": "%"}, {"measurement": "Population Mitochondria Different-Phenotype (%)", "setting": "[8]", "value": 4, "unit": "%"}, {"measurement": "Population Mitotic Cells (%)", "setting": "[8]", "value": 88, "unit": "%"}, {"measurement": "Population Normal (%)", "setting": "[8]", "value": 75, "unit": "%"}, {"measurement": "Population Pyknosed Nuclei (%)", "setting": "[8]", "value": 2, "unit": "%"}, {"measurement": "Population Tubulin-Different-Phenotype (%)", "setting": "[8]", "value": 32, "unit": "%"}, {"measurement": "Total Cell Count", "setting": "[8]", "value": 1535}]}
